Bioassay records: PubChem BioAssay, several laboratories
Rows were chosen to be rich in hits. Some 2.1% of all compounds tested hit in one or more screens of this group.
Arbovirus anti = antivirals against arbovirus infection. arbovirus infection cell-based antiviral screen. inhibition, % at 10 µM. 200,000 compounds, 0.37% hits; in the data active = inhibition above about 30%
bCat nuc transl = alters nuclear translocation of beta-catenin in HeLa cells; 190,000 compounds, 0.3% hits; nuclear translocation activity, % at 5 µM; immunofluorescence imaging;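 active = nuclear translocation activity above 50% at 5 µM, with a well cell count of 50 or more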;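 note: per-cell ratio of nuclear to cytoplasmic median beta-catenin stain intensity; plate controls were DMSO negative control for no effect and GSK-3 inhibitor IX positive control for full effect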
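assay system = human HeLa cells, endogenous beta-catenin | times = compound treatment 24 h, 37°C, 5% CO2 | detection = Anti-beta-catenin immunofluorescence on PFA-fixed, Triton-permeabilized cells, DAPI nuclei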
ABCG2 block = blocks JC-1 efflux by human ABCG2 transporter; Q9UNQ0; IgMXP3 cells, flow cytometry; inhibition, % at 6.6 µM; 190,000 compounds, 0.1% hits; AID 1325;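 active = inhibition above 80%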;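 note: 0% = DMSO and 100% = nicardipine control wells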
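Test system: IgMXP3 (ABCG2) plus far-red-tagged CCRF-Adr (ABCB1) cells / Amount: 3 million cells/mL in well / Reagent: JC-1 transporter substrate / Timing: 10 min compound exposure, 25 °C / Signal: flow cytometry, 530 nm JC-1 signal / Read-out: percent efflux inhibition, scaled nicardipine 100% to DMSO 0% / Benchmarks: nicardipine as high control, DMSO as low control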
MT stabilize HCS = microtubule stabilizers in HeLa cells; AID 2205; % tubulin-high responders, % at 10 µM; HeLa tubulin immunostaining HCS, 24 h; share of cells brighter than vehicle mean+2SD; 200,000 compounds, 0.83% hits;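 active = plate Z-score above 3 for both tubulin-high and condensed-nucleus cell shares, with cell loss under 80%, at 10 µM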;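 note: anti alpha tubulin signal scored within the nucleus-defined area of each cell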
Autophagy HCS = alters autophagy in cells. MEF GFP-LC3 puncta imaging; test concentration mostly 10 µM. calls only at 10 µM (by protocol). 190,000 compounds, 0.98% hits;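 active = percentage of spot-positive cells more than 3 SD above its plate mean, without a fluorescence outlier flag or 80% toxicity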;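 note: spot-positive cell cutoff set from DMSO-treated cells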
ABCB1 inh = blocks JC-1 efflux by human ABCB1 transporter; P08183; CCRF-Adr cells, flow cytometry; inhibition, % at 6.6 µM; 190,000 compounds, 0.067% hits; in the data active = inhibition above about 40%;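 note: 0% = vehicle and 100% = reference inhibitor; higher value means more JC-1 retained so stronger ABCB1 efflux block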
ABCB1 single pt = inhibits human ABCB1 efflux, confirmed at single point; shares compounds with ABCG2 block; CCRF-Adr cells, JC-1 efflux, flow cytometry; inhibition, % at 6.6 µM; 270 compounds, 7% hits;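 active = inhibition of pump activity above 50%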;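 note: 0% = DMSO and 100% = nicardipine full pump inhibition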
ABCG2 single pt = inhibits human ABCG2 efflux, confirmed at single point; 270 compounds, 6% hits; shares compounds with ABCG2 block; inhibition, % at 6.6 µM; IgMXP3 cells, JC-1 efflux, flow cytometry;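 active = inhibition above 50%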;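 note: 0% = DMSO wells and 100% = nicardipine pump inhibitor wells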
IgMXP3 fluor = compound fluoresces at 488/530 nm in IgMXP3 cells; shares compounds with ABCG2 block; compound autofluorescence 488/530 nm, flow; stronger effect = higher value; fluorescence at 6.6 µM; 270 compounds, 30% hits; AID 1480;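 active = fluorescence in ABCG2-expressing cells above the plate's control-well mean plus 3 SD, cut at about 15 in these data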;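 note: median cell fluorescence with compound minus that of DMSO-treated control cells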
CCRF-Adr fluor = counter-screen for ABCB1 inhibitors: compound fluorescence in CCRF-Adr cells. shares compounds with ABCG2 block. compound autofluorescence 488/530 nm, flow cytometry; stronger effect = higher value. 270 compounds, 30% hits. fluorescence at 6.6 µM;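 active = fluorescence beyond the plate control mean plus 3 SD, with a fluorescence-to-maximum score over 2, cut at about 25 in these data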
An asterisk follows results filed as active; i = inactive; x = no result given; + = active, no number.

SMILES	Arbovirus anti	bCat nuc transl	ABCG2 block	MT stabilize HCS	Autophagy HCS	ABCB1 inh	ABCB1 single pt	ABCG2 single pt	IgMXP3 fluor	CCRF-Adr fluor
Cc1ccccc1Cn1cc(S(=O)(=O)CC(=O)Nc2nccs2)c2ccccc21	2	0	83*	1	i	9	7	14	-1.1	-2.1
O=C1Nc2ccccc2Oc2cc([N+](=O)[O-])cc(Oc3ccccc3)c21	-5	-1	89*	3	+	38	3	17	20*	59*
CC(C)CCOc1cccc(OCC(=O)O)c1	3	x	108*	2	i	30	1	3	8.3	-0.84
COC(=O)c1cc(NC(=O)c2ccccc2)c(=O)oc1/C=C/Nc1ccc(Oc2ccccc2)cc1	-3	0	116*	3	i	127*	91*	-34	207*	339*
O=C(COC(=O)c1ccccc1OCC(=O)Nc1ccc(Br)cc1)Nc1ccccc1	-15	x	84*	1	i	3	1	26	-0.79	-0.74
COc1ccc(C[C@H]2COC(=O)[C@@H]2Cc2ccc(OC3OC(CO)C(O)C(O)C3O)c(OC)c2)cc1OC (stereo not given in full)	4	x	-2	3	i	0	x	x	x	x
O=C(C(Cc1ccccc1)n1cccc1)N1CCN(c2cccc(Cl)c2)CC1 (stereo not given)	-22	x	0	4	i	0	x	x	x	x
